# Assay outcomes (PubChem)
# DENV2 CPE: inhibitors of DENV2 cytopathic effect | DENV2-infected cells, cytopathic effect rescue, plate reader | CPE inhibition, % at 9.99 µM | actives 1.7% (n = 350,000); in the data active means CPE inhibition above about 20%, passing the limit was not always enough; inconclusive means no clear call, values can overlap the other calls; tested in BHK-21 cells
# F508del corr: correctors of CFTR F508del function in bronchial epithelial cells | CFBE cells, YFP halide quenching; stimulated with forskolin plus potentiator P3; % fluorescence drop versus neutral controls | activity (quench increase), % at 7.58 µM | actives 0.36% (n = 350,000);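 active means mean added fluorescence quench of at least 8% versus neutral control, with both replicates also reaching 8%; inconclusive means only one of the mean or replicate conditions met; inactive means mean below 8% and not both replicates reaching 8%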;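 further: cells transiently co-express mutant CFTR-F508del with the halide-sensitive YFP; corrector assay measuring rescue of mutant channel to the surface after 24 h compound exposure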
# Cneo AK release: causes C. neoformans cell lysis; adenylate kinase release luminescence, 4 h; normalised: neutral wells 0, clomiphene wells 100; lysis activity, % at 15 µM; actives 0.2% (n = 360,000); AID 651654;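 active means mean lysis activity across replicates of at least 80%, whatever share of replicates individually reach that level; inactive means mean lysis activity below 80%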
#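 Material – Cryptococcus neoformans yeast cells · Quantity – 5 × 10^6 yeast cells/mL · Buffer or medium – YPD medium · Compound – single dose · Timing – 4 h static compound exposure, 37 °C, read 1 h post-reagent · Signal – adenylate kinase release luminescence · Read-out basis – lysis from increased AK signal · Benchmarks – Clomiphene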
# FN deposition inh: fibronectin deposition inhibition | inhibition, % at 12.6 µM | AH1F fibroblasts, Alexa488-fibronectin deposition fluorescence, overnight | actives 0.086% (n = 350,000);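 active means mean inhibition across replicates of 30% or more, regardless of how many single replicates reach that level; inconclusive means mean under 30% yet at least half of replicates reach 30%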
#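 Assay system: AH1F fibroblasts / Quantity: 10000 cells per well / Medium: DMEM plus 2% serum, read in PBS / Reagent: labelled fibronectin 24 nM / Dosing: single dose, pinned / Times: 1 h cell attachment, overnight exposure to compound and label / Signal: fluorescence, ex 485 nm, em 525 nm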
# PGC1a acetyl inh: PGC1a acetylation modulation, inhibitor mode; actives 0.17% (n = 350,000); inhibition, % at 15.6 µM; U2OS PGC1a acetylation, AlphaScreen anti-acetyl-lysine; with virally co-expressed GCN5 acetyltransferase;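 active means every replicate shows inhibition of at least 40%; inconclusive means mean inhibition at least 40% but some replicate below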
# Xi reactivation: reactivates the inactive X chromosome in mouse fibroblasts; activation, % at 7.58 µM; actives 0.055% (n = 360,000); AID 743238; XiGFP mouse fibroblasts, % GFP-positive cells imaging, 3 d; cells co-treated with 5-aza-dC sensitizer; scaled so ellipticine positive control = 100%;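 active means mean normalized replicate activation at least 10% and every replicate at or above 10%; inconclusive means only one of the two criteria met; inactive means mean below 10% and not all replicates reach 10%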
#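 System: 68-5-11 XiGFP fibroblast line | Buffer or medium: DMEM containing 5-aza-dC | Compound: Single point | Times: Compounds 3 days, fix/stain 15 min at room temperature | Benchmarks: Positive control ellipticine, 6 µM final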
# Hits are given with their value; 0 = inactive; ? = inconclusive; - = not tested or not shown; ! = a repeat was not active. Shown are actives, neighbours in structure and some others; about 1.9% of the full set was active somewhere.
SMILES,DENV2 CPE,F508del corr,Cneo AK release,FN deposition inh,PGC1a acetyl inh,Xi reactivation
CN(Cc1ccc(Cl)c(Cl)c1)C(=O)C1CC(=O)N(c2ccc3c(c2)OCCO3)C1 (configuration not stated),30,0,0,0,0,0
CCCC(=O)Nc1ccc2c(c1)OC[C@H](C)N(C(=O)c1ccccc1F)C[C@@H](C)[C@H](OC)CN(C)C2=O,-,0,-,0,0,0
C#CCN(C[C@@H]1[C@@H](OC(=O)NCC2CCCCC2)[C@@H](OC(=O)NCC2CCCCC2)Cn2c(=O)ccc(=O)n21)S(=O)(=O)c1ccc(C)cc1,-,0,0,0,91,0
O=C(c1ccc2c(c1)OCO2)N1CC[C@@H]2[C@H](CO)Nc3ccc(-c4ccccc4)cc3[C@@H]21,22.6,0,0,0,0,0
CC(C)NC(=O)Nc1ccc2c(c1)CC(=O)N([C@H](C)CO)C[C@@H](C)[C@@H](CN(C)C(=O)NC(C)C)O2,?,0,0,-,0,0
O=C(Cn1cc([N+](=O)[O-])cn1)NCC1CCCO1 (configuration not stated),0,-,0,0,0,0
CCCCCCCCN1C(=O)[C@H](CC(=O)NCCC(C)C)C[C@@]2(C(=O)OCC)CCCC=C12,20,0,-,0,-,0
C/C=C/c1ccc([C@@H]2[C@H](C#N)N(C(=O)NC3CCCCC3)[C@H]2CO)cc1,77.4,0,0,0,0,0
O=C(NCc1ccc(F)cc1)OC1CC2CC1[C@H]1CCCCN1C2=O (some centres not stated),?,0,-,30,-,0
O=C(O)c1ccccc1C(=O)N1CCN(Cc2ccc3c(c2)OCO3)CC1,0,0,0,0,0,0
Cc1ccc2nc3n(c(=O)c2c1)-c1ccc(Cl)cc1C(=O)NC3CC(C)C (configuration not stated),77.0,0,-,0,-,0
Cc1ccccc1CS(=O)(=O)c1nnc([C@H](Cc2ccccc2)NC(=O)OC(C)(C)C)o1,0,0,0,-,54.9,-
O=C(C[C@@H]1C[C@@H]2c3cc(NC(=O)c4ccc5c(c4)OCO5)ccc3O[C@@H]2[C@@H](CO)O1)NC1CCCC1,33.5,0,0,0,0,0
C[C@@H]1CN([C@@H](C)CO)C(=O)c2cc(NC(=O)CCC(F)(F)F)ccc2O[C@@H](C)CCCCO[C@@H]1CN(C)C(=O)Nc1cccc2ccccc12,0,0,0,0,0,0
C[C@@H]1CCCCO[C@@H](CN(C)Cc2ccc(C(=O)O)cc2)[C@H](C)CN([C@@H](C)CO)C(=O)c2cc(NC(=O)Nc3ccc4c(c3)OCO4)ccc2O1,0,0,0,-,0,0
COc1ccc(Cn2nnnc2CN(Cc2cc3ccc(C)cc3[nH]c2=O)C2CCCC2)cc1,-,-,0,-,42,-
Cc1cc2nnc(SCC(=O)NCc3ccco3)n2c2ccccc12,0,9.8,0,0,0,0
C[C@@H]1CCCCO[C@@H](CN(C)Cc2ccc(C(=O)O)cc2)[C@H](C)CN([C@H](C)CO)C(=O)c2cc(NS(=O)(=O)c3ccccc3)ccc2O1,0,0,0,0,0,0
COc1ccc(S(=O)(=O)NCc2ccccn2)cc1NC(=O)c1ccccc1F,0,8.6,0,0,0,0
C[C@@H]1CN([C@H](C)CO)C(=O)c2cccc(NC(=O)NC3CCCCC3)c2O[C@H]1CN(C)CC1CCCCC1,0,0,0,-,0,0
COc1cccc(S(=O)(=O)N(C)C[C@@H]2Oc3cc(C#CCC(C)C)ccc3S(=O)(=O)N([C@H](C)CO)C[C@H]2C)c1,0,0,0,0,0,0
C[C@H](NC(=O)C[C@H]1CC[C@H]2[C@@H](COC[C@@H](O)CN2C(=O)Nc2cc(Cl)cc(Cl)c2)O1)c1ccccc1,23,0,0,0,0,0
C[C@H](CO)N1C[C@H](C)[C@@H](CN(C)Cc2ccc(C(F)(F)F)cc2)Oc2c(NC(=O)Nc3ccc(F)cc3)cccc2C1=O,68.9,0,0,-,0,0
CCNC(=O)c1cc2c(c(-c3cccc(-c4ccncc4)c3)n1)[C@@H](CCO)N(S(=O)(=O)CC)C2,51,0,-,0,0,0
O=C(C[C@@H]1C=C[C@@H](NC(=O)Nc2ccc(C(F)(F)F)cc2)[C@H](CO)O1)NCc1ccccn1,0,0,0,0,?,0
SMILES,DENV2 CPE,F508del corr,Cneo AK release,FN deposition inh,PGC1a acetyl inh,Xi reactivation
COc1ccc(S(=O)(=O)/N=C2/C=CC(=O)C(C)=C2C)cc1,-,-,0,-,0,-
Cc1ccc(O)c(-c2cc(-c3cccc(Br)c3)n[nH]2)c1,0,0,0,36.8,-,0
C[C@@H]1CN([C@@H](C)CO)C(=O)Cc2cc(NS(C)(=O)=O)ccc2O[C@H]1CN(C)Cc1ccc(C(F)(F)F)cc1,20,0,0,0,0,0
Cc1noc(C)c1S(=O)(=O)Nc1ccc2c(c1)CC(=O)N([C@@H](C)CO)C[C@H](C)[C@H](CN(C)C)O2,0,0,0,-,0,0
COc1ccccc1NC(=O)Nc1nc(CC(=O)N2CCN(c3ccc(F)cc3)CC2)cs1,40,0,0,0,0,0
O=C(C[C@H]1CC[C@@H]2[C@H](COC[C@H](O)CN2S(=O)(=O)c2ccccc2Cl)O1)NCc1ccccc1Cl,0,0,0,0,0,0
Cc1cccnc1,21,0,0,-,0,-
C[C@@H]1CN([C@H](C)CO)C(=O)c2cc(NC(=O)C3CCCCC3)ccc2O[C@@H]1CN(C)C(=O)Nc1ccccc1,0,0,0,-,0,0
COc1ccc(NC(=O)c2ccc(NC(=O)c3nc4nccc(C)n4n3)cc2)cc1,0,26.9,0,0,0,0
OC[C@@H]1[C@H](c2ccc(/C=C/c3ccccc3)cc2)[C@H]2CN(CCC(F)(F)F)CCCCN12,0,0,0,-,0,-
C=CCNc1nc(C(=O)OCC(=O)NCc2ccccc2OC)cs1,65.9,0,0,0,0,0
CC(=O)N(C)C[C@H]1Oc2cc(-c3cccc(C#N)c3)ccc2S(=O)(=O)N([C@@H](C)CO)C[C@@H]1C,0,0,0,0,0,0
C[C@H]1CN([C@@H](C)CO)C(=O)c2cccc(NC(=O)c3ccncc3)c2O[C@H]1CN(C)Cc1ccc(C(F)(F)F)cc1,23.6,0,0,0,0,0
CCOC(=O)c1ccc(N2C(=O)Cc3ccccc3C2=O)cc1,0,0,0,0,-,0
CCCN(C)C[C@H]1Oc2cc(C#CCOC)ccc2S(=O)(=O)N([C@H](C)CO)C[C@H]1C,0,0,0,0,0,0
O=C(O)CCCCCN1C(=O)/C(=C\c2cn(-c3ccccc3)nc2-c2cccs2)SC1=S,59.6,0,0,0,0,0
O=C(CCc1ccccc1)NC(=S)Nc1cccc(C(=O)O)c1,0,0,0,0,-,0
